Published values collected from several papers.
Lines come from different studies, so protocols differ.
Matrix: plasma

CS(=O)(=O)CCC#N
AUC(0-inf) (human; oral; 300 mg; single dose, fasted): 327000 ng·h/mL

CN(C)CCCNC(=O)/C(=C/CCCCC(=O)NO)COc1cccc2ccccc12
AUC(0-inf) (human; intravenous; 250 mg/m²; single dose): 37500 ng·h/mL

COc1ccc(-n2nc(C(N)=O)c3c2C(=O)N(c2ccc(N4CCCCC4=O)cc2)CC3)cc1
AUC(0-inf) (male human; oral; 25 mg; single dose): 3410 ng·h/mL

C[C@@]1(c2cc(NC(=O)c3ccc(C#N)cn3)ccc2F)C=CSC(N)=N1
AUC(0-inf) (human; oral; 30 mg; single dose): 2550 ng·h/mL

CCCOc1ccc([C@H]2CNC(=O)N2c2ccc3[nH]cnc3c2)cc1
AUC(0-inf) (human; oral; 200 mg; fasted, healthy volunteers): 2110 ng·h/mL

O=C(Nc1c(Cl)cncc1Cl)c1ccc(OC(F)F)c(OCC2CC2)c1
AUC(0-inf) (human; oral; 0.5 mg; single dose, fasted): 65.1 ng·h/mL

CCc1cnn2c(NCc3ccc[n+]([O-])c3)cc(N3CCCC[C@H]3CCO)nc12
AUC(0-inf) (human; intravenous; 9 mg/m²; patients): 796 ng·h/mL

C[C@@H](Oc1ccc(S(C)(=O)=O)cc1C(=O)N1C[C@@H]2C[C@]2(c2cc(C(F)(F)F)on2)C1)C(F)(F)F
AUC(0-inf) (human; oral; 25 mg; single dose): 12.2 µM·h

CCCCC[C@H](O)CC[C@@H]1[C@H]2Cc3cccc(OCC(=O)O)c3C[C@H]2C[C@H]1O
AUC(0-inf) (human; inhaled; 18 µg; single dose, healthy volunteers): 0.34 ng·h/mL

CCc1nc2c(C)cc(N3CCN(CC(=O)N4CC(O)C4)CC3)cn2c1N(C)c1nc(-c2ccc(F)cc2)c(C#N)s1
AUC(0-inf) (human; oral; 1000 mg; fed, healthy volunteers): 71400 ng·h/mL

CO[C@H]1CC[C@H](N2C(=O)CNc3ncc(-c4ccc(C(C)(C)O)nc4)nc32)CC1
AUC(0-inf) (human; oral; 15 mg; patients): 378 ng·h/mL

CC(=O)Oc1ccccc1C(=O)O
AUC(0-inf) (human; oral; 650 mg; healthy volunteers): 7690 ng·h/mL

CC(C)n1cc(C#N)c2cc(-n3cc(C(=O)O)cn3)ccc21
AUC(0-inf) (human; oral; 200 mg; single dose, fed): 44300 ng·h/mL

COc1ccc(-n2nc(C(N)=O)c3c2C(=O)N(c2ccc(N4CCCCC4=O)cc2)CC3)cc1
AUC(0-inf) (human; oral; 10 mg; single dose, healthy volunteers): 2530 ng·h/mL

Nc1ccc(-c2nc([C@H]3CCc4cc(-c5cc(Cl)ccc5-n5cnnn5)cc(=O)n43)c(F)[nH]2)c(F)n1
AUC(0-inf) (human; oral; 80 mg; single dose, fed): 15900 ng·h/mL

O=C(/C=C/c1cccc(S(=O)(=O)Nc2ccccc2)c1)NO
AUC(0-inf) (human; intravenous; 2000 mg/m²; patients): 86400 ng·h/mL

CC(C)(Sc1ccncc1-c1ccc(C#N)c2ccccc12)C(=O)O
AUC(0-inf) (male human; oral; 5 mg; single dose, fed, healthy volunteers): 92.8 ng·h/mL

C[C@@H](Oc1ccc(S(C)(=O)=O)cc1C(=O)N1C[C@@H]2C[C@]2(c2cc(C(F)(F)F)on2)C1)C(F)(F)F
AUC(0-inf) (human; oral; 25 mg; fasted, tablet): 9.17 µM·h

COc1ccc([C@@H]2CN(C(=O)[C@@H](O)CO)C[C@@]2(C)[C@@H](C)O)cc1OC1CN(c2ccc(C)cn2)C1
AUC(0-inf) (human; oral; 5 mg; single dose, healthy volunteers): 1850 ng·h/mL

CC(C)(O)c1ccccc1-c1ccc2[nH]c(/C=C/c3ccc(C(F)(F)F)cc3)nc2c1
AUC(0-inf) (male human; oral; 15 mg; single dose, fasted): 5190 ng·h/mL

CC(C)[C@](O)(c1ccc2cc(OC(F)F)c(OC(F)F)cc2c1)c1c[nH]nn1
AUC(0-inf) (female human; oral; 600 mg; single dose): 54700 ng·h/mL

Cn1cc(-c2ccc(S(=O)(=O)[C@@H]3C[C@@H](C(=O)NC4(C#N)CC4)N(C(=O)C4(C(F)(F)F)CC4)C3)c(C(F)(F)F)c2)cn1
AUC(0-inf) (human; oral; 100 mg; single dose, fed): 12600 ng·h/mL

COc1ccc2[nH]c([S+]([O-])Cc3ncc(C)c(OC)c3C)nc2c1 (stereo not shown)
AUC(0-inf) (male human; oral; 100 µg): 2.46 ng·h/mL

CO[C@H]1/C=C\C=C(/C)C(=O)NC2=CC(=O)C(NCCN(C)C)=C(C[C@@H](C)C[C@H](OC)[C@H](O)[C@@H](C)/C=C(\C)[C@@H]1OC(N)=O)C2=O
AUC(0-inf) (human; intravenous; 27 mg/m²; patients, infusion): 4140 ng·h/mL

C=C(F)C(=O)N1CCN(c2nc(OC[C@@H]3CCCN3C)nc3c2CCN(c2cccc4cccc(Cl)c24)C3)C[C@@H]1CC#N
AUC(0-inf) (human; oral; 600 mg; single dose, fasted): 37100 ng·h/mL
